Laboratory results as given in ChEMBL document CHEMBL1154352, “Toll-like receptor 7 selective synthetic oligoribonucleotide agonists: synthesis and structure-activity relationship studies” (J Med Chem, 2009).
Active and inactive are the calls of the source. The calls are words filed in the database; no cut-off is given here.

What was measured:
[1] = molecular target: T1, Toll-like receptor 9 (Mus musculus) (UniProt Q9EQU3); assay: Activation of mouse TLR9 expressed in HEK293 assessed as induction of NF-kappaB activity reporter gene assay; assay type: cell-based
T1 sequence (whole entry): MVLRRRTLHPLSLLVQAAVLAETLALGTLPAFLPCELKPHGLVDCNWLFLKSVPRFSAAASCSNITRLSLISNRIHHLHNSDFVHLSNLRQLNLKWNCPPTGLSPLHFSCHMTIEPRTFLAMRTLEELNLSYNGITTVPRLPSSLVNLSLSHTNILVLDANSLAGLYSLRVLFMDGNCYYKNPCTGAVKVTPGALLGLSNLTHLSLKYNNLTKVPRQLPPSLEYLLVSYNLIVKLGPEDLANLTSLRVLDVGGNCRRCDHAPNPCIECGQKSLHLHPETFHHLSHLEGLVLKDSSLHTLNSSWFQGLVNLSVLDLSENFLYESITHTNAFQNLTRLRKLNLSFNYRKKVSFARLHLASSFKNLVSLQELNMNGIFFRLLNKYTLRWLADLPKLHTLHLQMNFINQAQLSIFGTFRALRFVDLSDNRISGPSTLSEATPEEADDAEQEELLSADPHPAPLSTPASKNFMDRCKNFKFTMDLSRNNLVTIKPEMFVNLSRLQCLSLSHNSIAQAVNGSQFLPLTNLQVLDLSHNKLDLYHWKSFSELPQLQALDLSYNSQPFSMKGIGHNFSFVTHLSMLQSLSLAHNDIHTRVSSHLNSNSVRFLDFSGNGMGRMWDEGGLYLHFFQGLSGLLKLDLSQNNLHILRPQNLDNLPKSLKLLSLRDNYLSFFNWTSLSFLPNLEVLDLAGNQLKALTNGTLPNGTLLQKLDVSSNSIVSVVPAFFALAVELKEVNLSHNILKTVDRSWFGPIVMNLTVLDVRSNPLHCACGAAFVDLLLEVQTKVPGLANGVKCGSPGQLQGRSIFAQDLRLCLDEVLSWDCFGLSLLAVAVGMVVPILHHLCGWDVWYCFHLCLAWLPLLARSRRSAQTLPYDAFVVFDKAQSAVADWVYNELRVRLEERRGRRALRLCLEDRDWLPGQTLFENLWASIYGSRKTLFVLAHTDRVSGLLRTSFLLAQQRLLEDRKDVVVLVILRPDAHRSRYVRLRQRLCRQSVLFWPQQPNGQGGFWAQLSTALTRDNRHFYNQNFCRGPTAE

[2] = system: PBMC; assay: Immunomodulatory activity in human PBMC assessed as induction of TNFalpha at 100 ug/ml after 24 hrs; assay type: functional, cell-based
In short: (§1)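 Human PBMCs plated at 5 × 10^6 cells/mL; compounds dissolved in PBS added at various concentrations, 37 °C for 24 h. Supernatant cytokines/chemokines quantified with human Luminex multiplex kit.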

[3] = system: PBMC; assay: Immunomodulatory activity in human PBMC assessed as induction of IFN-alpha at 100 ug/ml after 24 hrs
[4] = system: Splenocyte; assay: Immunomodulatory activity in C57BL/6 mouse splenocytes bearing TLR7 receptor assessed as IL12 release at 100 ug/ml after 24 hrs by ELISA; assay type: functional, cell-based
In short: (§2)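 C57BL/6 splenocytes in RPMI 1640 with 10% FBS, penicillin/streptomycin, 2 mM L-glutamine, plated at 5 × 10^6 cells/mL; compounds in PBS added, 37 °C for 24 h. Supernatant IL-12 and IL-6 by ELISA; representative of three independent experiments.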

[5] = system: PBMC; assay: Immunomodulatory activity in human PBMC assessed as induction of IL12 at 100 ug/ml after 24 hrs; assay type: functional, cell-based; in short: as §1
[6] = system: Splenocyte; assay: Immunomodulatory activity in C57BL/6 mouse splenocytes bearing TLR7 receptor assessed as IL6 release at 100 ug/ml after 24 hrs by ELISA; assay type: functional, cell-based; in short: as §2
[7] = Metabolic stability in human serum assessed as full length product remaining after 10 mins by HPLC; assay type: ADME, cell-free; settings: read-out: Stability
In short: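 About 0.5 A260 units compound in 1% human serum in PBS, 37 °C; aliquot taken at 10 min, analysed by anion-exchange HPLC for percent intact full-length product.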

[8] = molecular target: T2, Toll-like receptor 8 (Homo sapiens) (UniProt Q9NR97); assay: Activation of human TLR8 expressed in HEK293XL assessed as fold induction of NF-kappaB activity at 50 ug/ml after 18 hrs by reporter gene assay relative to control
T2 sequence (whole entry): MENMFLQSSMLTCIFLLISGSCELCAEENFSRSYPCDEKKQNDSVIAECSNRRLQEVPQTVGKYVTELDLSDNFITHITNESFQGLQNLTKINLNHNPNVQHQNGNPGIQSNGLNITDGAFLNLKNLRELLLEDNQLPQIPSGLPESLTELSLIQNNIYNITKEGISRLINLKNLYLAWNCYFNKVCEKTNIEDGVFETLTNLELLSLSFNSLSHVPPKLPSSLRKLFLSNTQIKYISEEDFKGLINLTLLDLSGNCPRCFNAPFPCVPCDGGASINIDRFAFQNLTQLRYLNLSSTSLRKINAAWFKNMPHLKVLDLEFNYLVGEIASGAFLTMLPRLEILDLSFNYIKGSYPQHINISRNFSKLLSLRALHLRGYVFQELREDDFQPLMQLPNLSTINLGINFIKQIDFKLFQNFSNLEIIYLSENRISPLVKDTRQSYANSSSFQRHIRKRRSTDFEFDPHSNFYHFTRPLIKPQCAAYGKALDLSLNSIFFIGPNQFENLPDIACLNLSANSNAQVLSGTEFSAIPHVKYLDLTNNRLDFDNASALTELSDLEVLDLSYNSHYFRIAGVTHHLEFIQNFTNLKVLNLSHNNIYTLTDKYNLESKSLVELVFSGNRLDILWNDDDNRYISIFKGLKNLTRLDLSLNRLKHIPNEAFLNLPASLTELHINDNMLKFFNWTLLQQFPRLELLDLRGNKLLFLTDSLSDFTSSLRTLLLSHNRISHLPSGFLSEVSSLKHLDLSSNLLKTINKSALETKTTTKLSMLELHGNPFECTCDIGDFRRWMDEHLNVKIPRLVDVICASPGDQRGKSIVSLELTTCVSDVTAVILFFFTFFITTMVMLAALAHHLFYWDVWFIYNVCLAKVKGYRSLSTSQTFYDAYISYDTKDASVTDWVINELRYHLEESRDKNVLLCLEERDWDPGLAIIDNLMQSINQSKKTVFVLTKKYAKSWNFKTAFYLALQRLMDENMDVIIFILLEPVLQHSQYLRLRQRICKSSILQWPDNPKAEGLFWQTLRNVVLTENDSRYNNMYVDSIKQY
In short: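 HEK293 cells stably expressing human TLR7 or TLR8, transiently transfected with SEAP reporter plasmid; medium replaced, SIMRA compounds added, 18 h incubation. Supernatant SEAP measured by QuantiBlue; expressed as fold increase in NF-κB activity over PBS control. Tabulated data at 50 μg/mL, representative of three independent experiments.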

[9] = molecular target: Toll-like receptor 3 (Homo sapiens) (UniProt O15455); assay: Activation of human TLR3 expressed in HEK293 assessed as induction of NF-kappaB activity reporter gene assay; assay type: cell-based
Toll-like receptor 3 (Homo sapiens), sequence (O15455 whole entry): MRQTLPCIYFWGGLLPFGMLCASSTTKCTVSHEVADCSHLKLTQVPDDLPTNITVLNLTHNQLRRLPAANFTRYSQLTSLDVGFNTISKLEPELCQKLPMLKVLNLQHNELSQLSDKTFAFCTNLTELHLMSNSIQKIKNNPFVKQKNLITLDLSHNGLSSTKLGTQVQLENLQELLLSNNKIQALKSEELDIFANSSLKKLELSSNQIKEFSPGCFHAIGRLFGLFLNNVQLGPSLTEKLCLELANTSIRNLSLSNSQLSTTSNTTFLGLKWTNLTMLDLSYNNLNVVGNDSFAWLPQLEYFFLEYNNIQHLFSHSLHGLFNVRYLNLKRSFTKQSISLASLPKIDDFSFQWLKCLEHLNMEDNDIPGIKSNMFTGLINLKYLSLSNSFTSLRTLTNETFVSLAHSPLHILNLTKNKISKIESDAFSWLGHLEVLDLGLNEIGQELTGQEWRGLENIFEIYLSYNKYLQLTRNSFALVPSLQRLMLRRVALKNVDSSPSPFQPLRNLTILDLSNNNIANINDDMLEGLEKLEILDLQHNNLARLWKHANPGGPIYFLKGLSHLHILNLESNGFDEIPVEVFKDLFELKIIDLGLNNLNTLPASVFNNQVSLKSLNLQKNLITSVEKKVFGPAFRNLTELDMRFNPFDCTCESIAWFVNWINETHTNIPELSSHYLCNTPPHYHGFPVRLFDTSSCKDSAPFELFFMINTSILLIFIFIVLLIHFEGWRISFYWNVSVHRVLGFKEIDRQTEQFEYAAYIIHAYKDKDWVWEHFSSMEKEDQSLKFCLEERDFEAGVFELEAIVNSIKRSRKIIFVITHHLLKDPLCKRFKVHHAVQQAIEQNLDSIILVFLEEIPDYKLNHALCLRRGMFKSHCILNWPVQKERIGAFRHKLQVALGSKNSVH

Activity [1] | Activity [4] | Activity [6] | remaining at 10 min [7] | fold change (FC) [8] | Activity [9] | Compound | Activity [2] | IFN-alpha [3] | Activity [5]
inactive | Active | Active | 83% | 1.6 | inactive | Nc1ccn([C@@H]2O[C@H](COP(=O)(S)O[C@H]3[C@@H](O)[C@H](n4ccc5c(=O)[nH]c(N)nc54)O[C@@H]3COP(=O)(S)O[C@H]3[C@@H](O)[C@H](n4cnc5c(N)ncnc54)O[C@@H]3COP(=O)(S)O[C@H]3[C@@H](O)[C@H](n4cnc5c(N)ncnc54)O[C@@H]3COP(=O)(S)O[C@H]3[C@@H](O)[C@H](n4ccc5c(=O)[nH]c(N)nc54)O[C@@H]3COP(=O)(S)O[C@H]3[C@@H](O)[C@H](n4ccc(=O)[nH]c4=O)O[C@@H]3COP(=O)(S)O[C@H]3[C@@H](O)[C@H](n4ccc(=O)[nH]c4=O)O[C@@H]3COP(=O)(S)O[C@H]3[C@@H](O)[C@H](n4cnc5c(N)ncnc54)O[C@@H]3COP(=O)(S)O[C@H]3[C@@H](O)[C@H](n4cnc5c(N)ncnc54)O[C@@H]3CO)[C@@H](OP(=O)(S)OC[C@H]3O[C@@H](n4ccc(=O)[nH]c4=O)[C@H](O)[C@@H]3OP(=O)(S)OC[C@H]3O[C@@H](n4ccc(=O)[nH]c4=O)[C@H](O)[C@@H]3OP(=O)(S)OCC(O)COP(=O)(S)O[C@H]3[C@@H](O)[C@H](n4ccc(=O)[nH]c4=O)O[C@@H]3COP(=O)(S)O[C@H]3[C@@H](O)[C@H](n4ccc(=O)[nH]c4=O)O[C@@H]3COP(=O)(S)O[C@H]3[C@@H](O)[C@H](n4ccc(N)nc4=O)O[C@@H]3COP(=O)(S)O[C@H]3[C@@H](O)[C@H](n4ccc5c(=O)[nH]c(N)nc54)O[C@@H]3COP(=O)(S)O[C@H]3[C@@H](O)[C@H](n4cnc5c(N)ncnc54)O[C@@H]3COP(=O)(S)O[C@H]3[C@@H](O)[C@H](n4cnc5c(N)ncnc54)O[C@@H]3COP(=O)(S)O[C@H]3[C@@H](O)[C@H](n4ccc5c(=O)[nH]c(N)nc54)O[C@@H]3COP(=O)(S)O[C@H]3[C@@H](O)[C@H](n4ccc(=O)[nH]c4=O)O[C@@H]3COP(=O)(S)O[C@H]3[C@@H](O)[C@H](n4ccc(=O)[nH]c4=O)O[C@@H]3COP(=O)(S)O[C@H]3[C@@H](O)[C@H](n4cnc5c(N)ncnc54)O[C@@H]3COP(=O)(S)O[C@H]3[C@@H](O)[C@H](n4cnc5c(N)ncnc54)O[C@@H]3CO)[C@H]2O)c(=O)n1 (stereo partly drawn) | 29.3 pg/mL | 95.5 pg/mL | 401 pg/mL
inactive | Active | Active | 77% | 1 | inactive | Nc1ccn([C@@H]2O[C@H](COP(=O)(S)O[C@H]3[C@@H](O)[C@H](n4cnc5c(N)ncnc54)O[C@@H]3COP(=O)(S)O[C@H]3[C@@H](O)[C@H](n4cnc5c(N)ncnc54)O[C@@H]3CO)[C@@H](OP(=O)(S)OC[C@H]3O[C@@H](n4ccc(=O)[nH]c4=O)[C@H](O)[C@@H]3OP(=O)(S)OC[C@H]3O[C@@H](n4ccc5c(=O)[nH]c(N)nc54)[C@H](O)[C@@H]3OP(=O)(S)OC[C@H]3O[C@@H](n4cnc5c(N)ncnc54)[C@H](O)[C@@H]3OP(=O)(S)OC[C@H]3O[C@@H](n4cnc5c(N)ncnc54)[C@H](O)[C@@H]3OP(=O)(S)OC[C@H]3O[C@@H](n4ccc5c(=O)[nH]c(N)nc54)[C@H](O)[C@@H]3OP(=O)(S)OC[C@H]3O[C@@H](n4ccc(N)nc4=O)[C@H](O)[C@@H]3OP(=O)(S)OC[C@H]3O[C@@H](n4ccc(=O)[nH]c4=O)[C@H](O)[C@@H]3OP(=O)(S)OC[C@H]3O[C@@H](n4ccc(=O)[nH]c4=O)[C@H](O)[C@@H]3OP(=O)(S)OCC(O)COP(=O)(S)O[C@H]3[C@@H](O)[C@H](n4ccc(=O)[nH]c4=O)O[C@@H]3COP(=O)(S)O[C@H]3[C@@H](O)[C@H](n4ccc(=O)[nH]c4=O)O[C@@H]3COP(=O)(S)O[C@H]3[C@@H](O)[C@H](n4ccc(N)nc4=O)O[C@@H]3COP(=O)(S)O[C@H]3[C@@H](O)[C@H](n4ccc5c(=O)[nH]c(N)nc54)O[C@@H]3COP(=O)(S)O[C@H]3[C@@H](O)[C@H](n4cnc5c(N)ncnc54)O[C@@H]3COP(=O)(S)O[C@H]3[C@@H](O)[C@H](n4cnc5c(N)ncnc54)O[C@@H]3COP(=O)(S)O[C@H]3[C@@H](O)[C@H](n4ccc5c(=O)[nH]c(N)nc54)O[C@@H]3COP(=O)(S)O[C@H]3[C@@H](O)[C@H](n4ccc(=O)[nH]c4=O)O[C@@H]3COP(=O)(S)O[C@H]3[C@@H](O)[C@H](n4ccc(N)nc4=O)O[C@@H]3COP(=O)(S)O[C@H]3[C@@H](O)[C@H](n4cnc5c(N)ncnc54)O[C@@H]3COP(=O)(S)O[C@H]3[C@@H](O)[C@H](n4cnc5c(N)ncnc54)O[C@@H]3CO)[C@H]2O)c(=O)n1 (stereo partly drawn) | 7.5 pg/mL | 84.5 pg/mL | 260 pg/mL
